Shown are actives, neighbours in structure and some others; about 2.3% of the full set was active somewhere.
HNF4A DNA FP: change in binding of human HNF4 alpha to DNA; P41235; HNF4a-FITC DNA binding, fluorescence polarization, 1 h; activity change, % at 10 µM; actives 0.3% (n = 360,000); in the data active means activity change above about 30%, passing the limit was not always enough
Target sequence (P41235 whole entry, looked up): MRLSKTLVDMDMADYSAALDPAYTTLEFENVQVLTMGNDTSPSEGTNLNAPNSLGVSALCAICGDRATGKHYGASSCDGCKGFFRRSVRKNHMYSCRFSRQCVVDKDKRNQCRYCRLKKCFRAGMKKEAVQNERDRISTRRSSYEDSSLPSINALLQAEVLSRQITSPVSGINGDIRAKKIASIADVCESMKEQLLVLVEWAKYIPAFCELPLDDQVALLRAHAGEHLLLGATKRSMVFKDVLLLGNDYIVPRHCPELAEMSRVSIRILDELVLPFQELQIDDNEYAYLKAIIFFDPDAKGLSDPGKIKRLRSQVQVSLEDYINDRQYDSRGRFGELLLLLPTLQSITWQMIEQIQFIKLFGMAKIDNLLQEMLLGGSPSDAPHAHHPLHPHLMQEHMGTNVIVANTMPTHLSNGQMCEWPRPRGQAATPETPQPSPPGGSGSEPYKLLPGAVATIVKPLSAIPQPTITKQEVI
Rpn11 block: inhibitors of human proteasome Rpn11. actives 0.59% (n = 360,000). human 26S proteasome, Ub4-pepOG fluorescence polarization; 20S core pre-blocked with epoxomicin. AID 588493. inhibition, % at 20 µM. O00487;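 active means inhibition at 20 µM, scaled to each plate's controls, above about 33%, limit read from the data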
CSN deneddyl inh: CSN deneddylation inhibition; Q92905; Purified CSN, SCF-Nedd8-OG deneddylation, fluorescence polarization; actives 0.38% (n = 360,000); AID 651999; inhibition, % at 12.5 µM;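 active means pattern-corrected inhibition above about 35%, with an unprinted fluorescence ratio check between 0.5 and 1.5, limit read from the data, passing the limit was not always enough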;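 further: 0% = enzyme with substrate and 100% = substrate without enzyme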
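Material: human Csn5 produced in HEK293T cells; Input: enzyme 0.24 nM; Reagent: SCFSkp2-Nedd8OG substrate at 10 nM final; Dosing: 12.5 µM compound; Incubation: 90 min reaction at room temperature; Detection: fluorescence polarization of the substrate; Evaluation: % inhibition of substrate cleavage by Csn5; Control set: substrate-only high control, full reaction low control.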
TPT1 inhibitor: blocks Candida albicans tRNA 2'-phosphotransferase; recombinant caTPT1, FP RNA substrate dephosphorylation; inhibition, % at 5 µM; actives 0.81% (n = 300,000);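 active means inhibition above the mean of all tested compounds plus 3 SD, set per screening campaign, cut at about 24% in these data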;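 further: plate controls were DMSO alone for no effect and ferristatin control at 100 nM for full effect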
Myeloid diff MLP: promotes myeloid progenitor differentiation; ER-HoxA9 myeloid progenitors, lysozyme-GFP differentiation, flow cytometry; calls only at 10 µM; actives 1% (n = 360,000); AID 624256;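 active means normalized GFP-positive differentiation at or above the plate's own cutoff, the solvent-only control mean plus 3 SD; inconclusive means no clear call, values can overlap the other calls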;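 further: cells exposed to compound for four days before flow analysis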
caTPT1 confirm: confirmation of Candida albicans TPT1 inhibitors; shares compounds with TPT1 inhibitor; recombinant caTPT1, fluorescence polarization, RNase T1 coupled; inhibition, % at 5 µM; actives 74% (n = 2,400); AID 2149;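 active means inhibition above the primary screen limit, the mean inhibition of all tested compounds plus 3 SD, cut at about 25% in these data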
RNase T1 inh: counter-screen for TPT1 inhibitors: inhibitors of Aspergillus oryzae RNase T1; inhibition, % at 5 µM; RNase T1 cleavage, fluorescence polarization, 1536-well; shares compounds with TPT1 inhibitor; actives 83% (n = 2,400);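 active means inhibition above the solvent-only control well mean plus 3 SD, limit set per screening run, cut at about 23% in these data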;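 further: plate controls were DMSO wells with enzyme for no effect and wells without RNase T1 for full effect; inhibitors block cleavage so intact labeled substrate keeps polarization high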
Target sequence (P00651 whole entry, looked up): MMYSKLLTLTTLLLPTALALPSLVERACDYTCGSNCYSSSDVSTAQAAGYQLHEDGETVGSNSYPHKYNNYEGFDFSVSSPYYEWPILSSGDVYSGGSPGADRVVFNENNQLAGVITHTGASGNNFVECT
* marks the source's active call; other numbers are inactive results; i = inactive; u = inconclusive; x = no result given; + = active, no number.

SMILES	HNF4A DNA FP	Rpn11 block	CSN deneddyl inh	TPT1 inhibitor	Myeloid diff MLP	caTPT1 confirm	RNase T1 inh
CN1/C(=C/c2cccc[n+]2CCO)Sc2ccccc21	5	5	-2	2	i	x	x
CN1CCc2c(sc(NC(=O)c3ccc(S(=O)(=O)N4CCCCCC4)cc3)c2C(N)=O)C1	37	62*	22	119*	+	126*	125*
CC(C)NC(=O)N(C)C[C@H]1Oc2ccc(NS(=O)(=O)c3ccc(F)cc3)cc2C(=O)N([C@H](C)CO)C[C@@H]1C	2	-8	-1	x	i	x	x
Cc1ccc(NC(=O)C2CC2c2ccccc2)c([N+](=O)[O-])c1 (stereo unspecified)	2	-4	4	-3	i	x	x
Cc1ccccc1C(=O)N1CCN(c2ccc(NC(=O)c3cccnc3Cl)cc2)CC1	4	-19	8	94*	i	5	5
O=C(NCc1ccccn1)c1ccc(CNS(=O)(=O)c2ccc(F)cc2)cc1	1	0	1	-2	i	x	x
Cc1ccccc1-n1c(SCC(=O)NC(N)=O)nc2sc(-c3ccccc3)cc2c1=O	1	8	5	31*	i	6	11
CCOc1ccc(CN(C)C(=O)CNC(=O)c2sc3ccccc3c2Cl)cc1	6	1	-5	x	i	x	x
CC(C(=O)NC(C)(C)C)N(C(=O)CS(=O)CC(=O)Nc1ccc(F)cc1)C1CCCC1 (stereo unspecified)	2	2	3	4	i	x	x
O=c1c(/C=C(\O)c2ccccc2)nc2ccccc2n1-c1ccccc1	46*	-4	19	119*	+	86*	95*
CCc1cc2c(=O)[nH]c(-c3ccncc3)nc2s1	5	-6	-1	29*	i	3	6
O=C(CSC1=N/C(=C/c2ccco2)C(=O)N1c1ccc(OC(F)F)cc1)NC1CCS(=O)(=O)C1 (stereo unspecified)	24	27	3	28*	i	26*	34*
CCSc1ncc(/C=N/Nc2ccc([N+](=O)[O-])cc2)n1C	9	29	6	56*	i	57*	66*
Cc1cc(C=C2C(=O)c3ccccc3C2=O)c(C)n1-c1cccc(C(=O)O)c1	2	13	5	31*	i	41*	51*
Cc1ccc(N=Cc2nc(-c3ccc(C)cc3)oc2O)cc1	-2	22	-2	x	i	x	x
Oc1c(C=Nc2ccccc2)sc(=S)n1Cc1ccccc1	24	34	15	43*	+	43*	59*
CN(C)c1ccc(/C=C(/C#N)C(=O)NCc2ccccc2)o1	178	x	71	177*	i	192*	176*
CCOC(=O)CCSc1nc(C)cc(C(F)(F)F)c1C#N	28	x	38*	25*	+	33*	44*
C/C(=N\Nc1ccc([N+](=O)[O-])cc1)c1ccco1	25	34	10	48*	i	56*	69*
CCOC(=O)C1C(=O)C(=O)N(Cc2ccccc2)C1C(=O)OCC (stereo unspecified)	7	-1	2	x	i	x	x
CN(Cc1nc2ccccc2c(=O)[nH]1)C(=O)c1ccc(S(=O)(=O)N(C)C)cc1	3	-1	0	-1	i	x	x
Cn1cc(-c2ccno2)c(C(=O)O)n1	1	0	2	6	i	x	x
CCOCCCn1c(=NC(C)=O)c(C#N)cc2c(=O)n3ccccc3nc21	-4	-6	-5	-3	i	x	x
CCOC(=O)C1C(=O)C(=O)N(C2CCCCC2)C1C(=O)OCC (stereo unspecified)	5	-1	-3	x	i	x	x
CC(=O)Oc1cccc(N2C(=O)c3cccc4c([N+](=O)[O-])ccc(c34)C2=O)c1	-17	-14	-6	43*	u	43*	59*
SMILES	HNF4A DNA FP	Rpn11 block	CSN deneddyl inh	TPT1 inhibitor	Myeloid diff MLP	caTPT1 confirm	RNase T1 inh
CCN1CCc2c(sc(NC(=O)c3ccc(S(=O)(=O)N4CCCC4)cc3)c2C(=O)NC)C1	6	5	0	17	i	x	x
O=C(NC1CCCc2ccccc21)c1ccc(Br)cc1 (stereo unspecified)	-2	2	1	0	i	x	x
CCOC(=O)c1ccc2c(c1)nc(SCC(=O)c1cc3ccccc3o1)n2CC	4	22	3	33*	i	15	24*
Cc1cccc(N=C2NC(=O)/C(=C/c3cccn3C)S2)c1C	24	x	16	25*	i	37*	49*
Cn1c(-c2c(N)n(C3CCCC3)c3nc4ccccc4nc23)nc2ccccc21	10	14	4	39*	i	43*	51*
CCCC(NC(=O)c1c(C)noc1C)C12CC3CC(CC(C3)C1)C2 (stereo unspecified)	0	3	3	81*	i	25*	35*
Cc1sc(C(=O)Nc2ccc3ccccc3c2)cc1CC(=O)O	0	2	-3	-6	i	x	x
CCOC(=O)/C(C#N)=C\c1ccc(N2CCN(C/C=C/c3ccccc3)CC2)cc1	6	x	17	46*	+	82*	92*
OCC[C@@H]1C[C@H](O)[C@@H](O)[C@]2(OCc3ccc(CO)cc32)O1	4	2	5	x	i	x	x
N=c1oc2cc(O)ccc2cc1C(=O)Nc1nc2ccccc2s1	31	x	41	65*	i	70*	75*
CCC(=O)c1ccc(OCC(O)CNC2CCCC2)cc1 (stereo unspecified)	0	-1	1	-1	i	x	x
O=C(C1=NN(c2ccccc2)C2C(=O)N(c3ccccc3)C(=O)C12)c1ccccc1 (stereo unspecified)	-10	21	7	28*	i	32*	45*
CCOC(=O)c1ccc(Nc2sc(C(=O)c3cccc([N+](=O)[O-])c3)c(N)c2C#N)cc1	-1	-5	3	3	u	x	x
C[C@@H](c1ccccc1)N1C[C@@H](COCc2ccccc2)Oc2cc(N3CC[C@@H](N(C)C)C3)ccc2S1(=O)=O	-2	x	-7	x	i	x	x
O=C(O)COc1ccccc1/C=C1\SC(=O)N(Cc2ccc(F)cc2)C1=O	-2	4	0	0	i	x	x
O=C(CSc1nnc2c(Cl)cc(Cl)cn12)N1CCN(c2ccc(F)cc2)CC1	6	-7	1	0	i	x	x
CC/C(C)=N\N=C\c1c(O)n(CC)c2cc(C3=NNC(=O)CC3)ccc12	11	18	12	51*	i	35*	47*
COC(=O)c1ccc(C(=O)OC)c(NC(=O)CN(c2ccc3c(c2)OCO3)S(C)(=O)=O)c1	-2	5	-2	-1	i	x	x
Cc1cc(C)n(CC(O)Cn2c(C)c(C)c3ccccc32)n1 (stereo unspecified)	13	44*	28	46*	+	5	10
COc1ccc(/C=C2\Oc3cc(OCC(N)=O)ccc3C2=O)cc1OC	4	8	4	15	i	x	x
CC1(C)CC(NNCCC#N)=CC(=[N+]2CCCC2)C1	5	4	-6	49*	i	54*	69*

Screens as filed in PubChem BioAssay.
